From paper PMC8324497 (Cell Reports Medicine, 2021)

Assays:
U-2932 = test: Cell viability MTS assay; format: cell-based; settings: Homo sapiens, U2932, read-out: IC50 mean values
In short: (§1)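 Lymphoma suspension lines were grown in RPMI 1640 with 10–20% heat-inactivated FBS, 1% L-glutamine and penicillin-streptomycin at 37°C, 5% CO2. Cells were plated at 25,000/100 μL (96-well) or 250,000/mL (24-well) with DMSO 0.1% vehicle or rising compound concentrations for 24–72 h. MTS reagent was added at 1:5 and absorbance read at 490 nm. IC50 was taken from three independent experiments (mean ± SD).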

[1] = tested on: HCT116, Panc-1, MIA PaCa-2 and SK-N-AS xenografts; test: Human tumor xenograft mouse models; format: in vivo; settings: all four models
In short: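 Female athymic nude or NSG mice, randomised at 10 per group, received subcutaneous cell-line implants. At about 100 mm3, animals were dosed orally with vehicle or compound at set doses and schedules (QD or BID); salt forms were used, free base for HCT116. Tumour volume, (L×W×H)/2, and body weight were measured twice weekly. Data are mean ± SEM, n > 8 per group.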

KARPAS-299 = test: Cell viability MTS assay; format: cell-based; settings: Homo sapiens, KARPAS-299, read-out: IC50 mean values
In short: as §1

BT-474 = test: Cell proliferation assay; format: cell-based; settings: Homo sapiens, BT-474, 72 h
In short: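 Adherent solid-tumour cells were seeded at 5,000 cells/well and allowed to attach for 16–24 h at 37°C, 5% CO2. They were exposed to the test compound at 0.0005–10 μM (3-fold serial dilutions) for 72 h. Alamar Blue was added (1X final) for 1–3 h and fluorescence read at 540 nm excitation, 590 nm emission. IC50 came from a sigmoidal variable-slope fit.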

ERK2 = ERK2 (Homo sapiens, UniProt P28482); test: ERK1/ERK2 HTRF enzymatic assay; format: biochemical
Sequence of ERK2 (P28482 whole entry): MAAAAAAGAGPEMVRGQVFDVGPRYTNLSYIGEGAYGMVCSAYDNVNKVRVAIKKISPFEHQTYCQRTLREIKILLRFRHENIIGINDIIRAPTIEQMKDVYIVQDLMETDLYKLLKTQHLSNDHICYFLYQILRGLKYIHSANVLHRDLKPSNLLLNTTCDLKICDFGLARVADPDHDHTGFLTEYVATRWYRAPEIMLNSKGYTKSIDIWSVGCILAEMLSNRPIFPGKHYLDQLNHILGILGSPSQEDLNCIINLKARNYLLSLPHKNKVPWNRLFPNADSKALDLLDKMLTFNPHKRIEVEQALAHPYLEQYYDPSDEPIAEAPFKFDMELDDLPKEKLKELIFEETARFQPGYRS

Cc1cnc(NC2CCOCC2)nc1-n1cnc(C(=O)NC(CN)c2cc(F)cc(Cl)c2)c1 (stereo not drawn) [ASN007, N-(2-amino-1-(3-chloro-5-fluorophenyl)ethyl)-1-(5-methyl-2-((tetrahydro-2H-pyran-4-yl)amino)pyrimidin-4-yl)-1H-imidazole-4-carboxamide]
IC50 (U-2932): 2300 nM
body weight [1]: without body weight loss
antitumor efficacy ([1]; oral, besylate or mandelate salt, freebase for HCT116): strong antitumor efficacy
IC50 (KARPAS-299): 4100 nM
IC50 (BT-474): > 10000 nM
IC50 (ERK2): 2 nM
